Reference: ChEMBL document CHEMBL2406932, “Heteroaromatic and aniline derivatives of piperidines as potent ligands for vesicular acetylcholine transporter” (J Med Chem, 2013)

Tests used:
Blood [1] = experiment: Biodistribution in Sprague-Dawley rat blood at 350 uCi, iv after 5 mins; format: ADME, organism-based; conditions: in vivo
Heart [2] = experiment: Biodistribution in Sprague-Dawley rat heart at 350 uCi, iv after 5 mins; format: ADME, organism-based; conditions: in vivo
Lung [3] = experiment: Biodistribution in Sprague-Dawley rat lung at 350 uCi, iv after 5 mins; format: ADME, organism-based; conditions: in vivo
Liver [4] = experiment: Biodistribution in Sprague-Dawley rat liver at 350 uCi, iv after 5 mins; format: ADME, organism-based; conditions: in vivo
Muscle tissue [5] = experiment: Biodistribution in Sprague-Dawley rat muscle at 350 uCi, iv after 5 mins; format: ADME, organism-based; conditions: in vivo
Rattus norvegicus [6] = experiment: Biodistribution in Sprague-Dawley rat fat at 350 uCi, iv after 5 mins; format: ADME, organism-based, Adipose tissue; conditions: in vivo
Pancreas [7] = experiment: Biodistribution in Sprague-Dawley rat pancreas at 350 uCi, iv after 5 mins; format: ADME, organism-based; conditions: in vivo
Spleen [8] = experiment: Biodistribution in Sprague-Dawley rat spleen at 350 uCi, iv after 5 mins; format: ADME, organism-based; conditions: in vivo
Kidney [9] = experiment: Biodistribution in Sprague-Dawley rat kidney at 350 uCi, iv after 5 mins; format: ADME, organism-based; conditions: in vivo
Brain [10] = experiment: Biodistribution in Sprague-Dawley rat brain at 350 uCi, iv after 5 mins; format: ADME, organism-based; conditions: in vivo
Blood [11] = experiment: Biodistribution in Sprague-Dawley rat blood at 350 uCi, iv after 30 mins; format: ADME, organism-based; conditions: in vivo, 0.5 h
Heart [12] = experiment: Biodistribution in Sprague-Dawley rat heart at 350 uCi, iv after 30 mins; format: ADME, organism-based; conditions: in vivo, 0.5 h
Lung [13] = experiment: Biodistribution in Sprague-Dawley rat lung at 350 uCi, iv after 30 mins; format: ADME, organism-based; conditions: in vivo, 0.5 h
Muscle tissue [14] = experiment: Biodistribution in Sprague-Dawley rat muscle at 350 uCi, iv after 30 mins; format: ADME, organism-based; conditions: in vivo, 0.5 h
Rattus norvegicus [15] = experiment: Biodistribution in Sprague-Dawley rat fat at 350 uCi, iv after 30 mins; format: ADME, organism-based, Adipose tissue; conditions: in vivo, 0.5 h
Pancreas [16] = experiment: Biodistribution in Sprague-Dawley rat pancreas at 350 uCi, iv after 30 mins; format: ADME, organism-based; conditions: in vivo, 0.5 h
Spleen [17] = experiment: Biodistribution in Sprague-Dawley rat spleen at 350 uCi, iv after 30 mins; format: ADME, organism-based; conditions: in vivo, 0.5 h
Kidney [18] = experiment: Biodistribution in Sprague-Dawley rat kidney at 350 uCi, iv after 30 mins; format: ADME, organism-based; conditions: in vivo, 0.5 h
Brain [19] = experiment: (§1) Biodistribution in Sprague-Dawley rat brain at 350 uCi, iv after 30 mins; format: ADME, organism-based; conditions: in vivo, 0.5 h
Liver [20] = experiment: Biodistribution in Sprague-Dawley rat liver at 350 uCi, iv after 30 mins; format: ADME, organism-based; conditions: in vivo, 0.5 h
Blood [21] = experiment: Biodistribution in Sprague-Dawley rat blood at 350 uCi, iv after 30 mins in presence of cyclosporin A; format: ADME, organism-based; conditions: in vivo, 0.5 h
Heart [22] = experiment: Biodistribution in Sprague-Dawley rat heart at 350 uCi, iv after 30 mins in presence of cyclosporin A; format: ADME, organism-based; conditions: in vivo, 0.5 h
Lung [23] = experiment: Biodistribution in Sprague-Dawley rat lung at 350 uCi, iv after 30 mins in presence of cyclosporin A; format: ADME, organism-based; conditions: in vivo, 0.5 h
Liver [24] = experiment: Biodistribution in Sprague-Dawley rat liver at 350 uCi, iv after 30 mins in presence of cyclosporin A; format: ADME, organism-based; conditions: in vivo, 0.5 h
Muscle tissue [25] = experiment: Biodistribution in Sprague-Dawley rat muscle at 350 uCi, iv after 30 mins in presence of cyclosporin A; format: ADME, organism-based; conditions: in vivo, 0.5 h
Rattus norvegicus [26] = experiment: Biodistribution in Sprague-Dawley rat fat at 350 uCi, iv after 30 mins in the presence of cyclosporin A; format: ADME, organism-based, Adipose tissue; conditions: in vivo, 0.5 h
Pancreas [27] = experiment: Biodistribution in Sprague-Dawley rat pancreas at 350 uCi, iv after 30 mins in the presence of cyclosporin A; format: ADME, organism-based; conditions: in vivo, 0.5 h
Spleen [28] = experiment: Biodistribution in Sprague-Dawley rat spleen at 350 uCi, iv after 30 mins in the presence of cyclosporin A; format: ADME, organism-based; conditions: in vivo, 0.5 h
Kidney [29] = experiment: Biodistribution in Sprague-Dawley rat kidney at 350 uCi, iv after 30 mins in the presence of cyclosporin A; format: ADME, organism-based; conditions: in vivo, 0.5 h
Brain [30] = experiment: Biodistribution in Sprague-Dawley rat brain at 350 uCi, iv after 30 mins in the presence of cyclosporin A; format: ADME, organism-based; conditions: in vivo, 0.5 h
Cerebellum [31] = experiment: Biodistribution in Sprague-Dawley rat cerebellum at 350 uCi, iv after 30 mins; format: ADME, organism-based; conditions: in vivo, 0.5 h
Striatum [32] = experiment: Biodistribution in Sprague-Dawley rat striatum at 350 uCi, iv after 30 mins; format: ADME, organism-based; conditions: in vivo, 0.5 h
Rattus norvegicus [33] = experiment: Biodistribution in Sprague-Dawley rat brain stem at 350 uCi, iv after 30 mins; format: ADME, organism-based; conditions: in vivo, 0.5 h
Cortex [34] = experiment: Biodistribution in Sprague-Dawley rat cortex at 350 uCi, iv after 30 mins; format: ADME, organism-based; conditions: in vivo, 0.5 h
Thalamus [35] = experiment: Biodistribution in Sprague-Dawley rat thalamus at 350 uCi, iv after 30 mins; format: ADME, organism-based; conditions: in vivo, 0.5 h
Hippocampus [36] = experiment: Biodistribution in Sprague-Dawley rat hippocampus at 350 uCi, iv after 30 mins; format: ADME, organism-based; conditions: in vivo, 0.5 h
Brain [37] = experiment: as §1; format: ADME, organism-based; conditions: in vivo, 0.5 h; remark: listed apart in the source
Cerebellum [38] = experiment: Biodistribution in Sprague-Dawley rat cerebellum at 350 uCi, iv after 30 mins in presence of cyclosporin A; format: ADME, organism-based; conditions: in vivo, 0.5 h
Striatum [39] = experiment: Biodistribution in Sprague-Dawley rat striatum at 350 uCi, iv after 30 mins in presence of cyclosporin A; format: ADME, organism-based; conditions: in vivo, 0.5 h
Rattus norvegicus [40] = experiment: Biodistribution in Sprague-Dawley rat brain stem at 350 uCi, iv after 30 mins in presence of cyclosporin A; format: ADME, organism-based; conditions: in vivo, 0.5 h
Cortex [41] = experiment: Biodistribution in Sprague-Dawley rat cortex at 350 uCi, iv after 30 mins in presence of cyclosporin A; format: ADME, organism-based; conditions: in vivo, 0.5 h
Thalamus [42] = experiment: Biodistribution in Sprague-Dawley rat thalamus at 350 uCi, iv after 30 mins in presence of cyclosporin A; format: ADME, organism-based; conditions: in vivo, 0.5 h
Hippocampus [43] = experiment: Biodistribution in Sprague-Dawley rat hippocampus at 350 uCi, iv after 30 mins in presence of cyclosporin A; format: ADME, organism-based; conditions: in vivo, 0.5 h
Brain [44] = experiment: Biodistribution in Sprague-Dawley rat brain at 350 uCi, iv after 30 mins in presence of cyclosporin A; format: ADME, organism-based; conditions: in vivo, 0.5 h
[45] = Biodistribution in cynomolgus monkey striatum at 5 to 7 mCi, iv up to 100 mins by microPET analysis; format: ADME, organism-based, Macaca fascicularis; conditions: in vivo
Summary of the method: (§2)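 Male cynomolgus monkeys (4–6 kg) were fasted 12 h, induced with ketamine (10 mg/kg) and glycopyrrolate (0.13 mg/kg) i.m., intubated and kept on 0.75–2.0% isoflurane. After attenuation-correction transmission scans, 5–7 mCi of tracer was given via venous catheter and a 100 min dynamic microPET scan was acquired. MRI-coregistered regions of interest yielded time-activity curves; n = 3.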

[46] = Biodistribution in cynomolgus monkey striatum at 5 to 7 mCi, iv after 10 mins by microPET analysis; format: ADME, organism-based, Macaca fascicularis; conditions: in vivo; summary of the method: as §2
Brain [47] = experiment: Ratio of drug uptake in Sprague-Dawley rat brain in absence of cyclosporin A to drug uptake in Sprague-Dawley rat brain in presence of cyclosporin A; format: ADME, tissue-based; conditions: in vivo
Summary of the method: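 Cyclosporine A (Sandimmune diluted 1:1 with saline) was given i.v. at 25 mg/kg 30 min before the radioligand. Rats were euthanized 30 min after tracer injection. Groups were compared with controls by Student t test (n=4).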

[48] = target: Sigma non-opioid intracellular receptor 1 (Cavia porcellus, UniProt Q60492); experiment: Displacement of (+)- [3H]pentazocine from sigma 1 receptor expressed in guinea pig brain membrane homogenates by scintillation counting analysis; format: cell membranes
[49] = target: T1, Vesicular acetylcholine transporter (Homo sapiens, UniProt Q16572); experiment: Displacement of (-)-[3H]vesamicol from human VAChT expressed in rat PC12 cell membrane after 20 hrs; format: cell membranes, PC-12
T1 sequence (Q16572 whole entry): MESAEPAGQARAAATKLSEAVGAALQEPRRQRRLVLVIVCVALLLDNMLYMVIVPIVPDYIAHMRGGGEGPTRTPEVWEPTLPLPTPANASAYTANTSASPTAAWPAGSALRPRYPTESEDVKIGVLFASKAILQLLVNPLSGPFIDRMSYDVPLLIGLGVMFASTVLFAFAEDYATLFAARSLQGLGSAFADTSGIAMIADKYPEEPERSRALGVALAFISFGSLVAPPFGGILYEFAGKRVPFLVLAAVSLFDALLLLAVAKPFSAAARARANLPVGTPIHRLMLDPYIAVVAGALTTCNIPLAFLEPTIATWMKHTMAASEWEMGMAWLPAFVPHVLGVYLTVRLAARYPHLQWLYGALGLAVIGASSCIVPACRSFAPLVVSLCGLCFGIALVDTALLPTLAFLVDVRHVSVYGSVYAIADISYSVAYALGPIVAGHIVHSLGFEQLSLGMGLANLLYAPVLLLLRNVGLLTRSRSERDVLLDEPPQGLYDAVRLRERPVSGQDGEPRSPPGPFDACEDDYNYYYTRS

[50] = Displacement of [3H]DTG from sigma 2 receptor in rat liver membrane homogenates after 120 mins by scintillation counting analysis; format: cell membranes
Summary of the method: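 Rat liver membrane homogenate (~300 µg protein) with ~5 nM [3H]DTG plus 1 µM (+)-pentazocine to block sigma-1 sites, 120 min at room temperature, pH 7.4 Tris buffer. Nonspecific binding taken with 10 µM haloperidol. Filtration and scintillation counting.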

Macaca fascicularis = experiment: Ratio of drug level in cynomolgus monkey […] at 5 to 7 mCi, iv after 70 mins; conditions: in vivo

Chain of Sigma non-opioid intracellular receptor 1 (Q60492 whole entry): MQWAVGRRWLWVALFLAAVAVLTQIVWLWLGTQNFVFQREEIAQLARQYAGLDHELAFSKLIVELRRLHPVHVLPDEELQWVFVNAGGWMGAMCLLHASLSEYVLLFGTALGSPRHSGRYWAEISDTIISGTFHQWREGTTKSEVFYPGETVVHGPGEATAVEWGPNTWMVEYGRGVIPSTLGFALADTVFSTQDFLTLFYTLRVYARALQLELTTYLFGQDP

`[11CH3]Nc1ccc(C(=O)C2CCN([C@H]3Cc4ccccc4C[C@@H]3O)CC2)cc1` showed a Drug uptake (Blood [1]) of 0.34 % ID/g, a Drug uptake (Heart [2]) of 0.49 % ID/g and a Drug uptake (Lung [3]) of 1.77 % ID/g. For the same molecule, the Drug uptake (Liver [4]) was 3.45 % ID/g, the Drug uptake (Muscle tissue [5]) was 0.22 % ID/g and the Drug uptake (Rattus norvegicus [6]) was 0.18 % ID/g. It also gave a Drug uptake (Pancreas [7]) of 0.89 % ID/g, a Drug uptake (Spleen [8]) of 1.19 % ID/g and a Drug uptake (Kidney [9]) of 1.47 % ID/g. The Drug uptake (Brain [10]) was 0.57 % ID/g, the Drug uptake (Blood [11]) was “Active” and the Drug uptake (Heart [12]) was “Active”. The Drug uptake (Lung [13]) was “Active”, the Drug uptake (Muscle tissue [14]) was “Active” and the Drug uptake (Rattus norvegicus [15]) was “Active”. For the same molecule, the Drug uptake (Pancreas [16]) was “Active”, the Drug uptake (Spleen [17]) was “Active” and the Drug uptake (Kidney [18]) was “Active”. The Drug uptake (Brain [19]) was “Active”, the Drug uptake (Liver [20]) was 2.44 % ID/g and the Drug uptake (Blood [21]) was “Active”. The Drug uptake (Heart [22]) was “Active”, the Drug uptake (Lung [23]) was “Active” and the Drug uptake (Liver [24]) was “Active”. For the same molecule, the Drug uptake (Muscle tissue [25]) was “Active”, the Drug uptake (Rattus norvegicus [26]) was “Active” and the Drug uptake (Pancreas [27]) was “Active”. The Drug uptake (Spleen [28]) was “Active”, the Drug uptake (Kidney [29]) was 1.21 % ID/g and the Drug uptake (Brain [30]) was “Active”. The Drug uptake (Cerebellum [31]) was 0.157 % ID/g, the Drug uptake (Striatum [32]) was 0.593 % ID/g and the Drug uptake (Rattus norvegicus [33]) was 0.245 % ID/g. For the same molecule, the Drug uptake (Cortex [34]) was 0.262 % ID/g, the Drug uptake (Thalamus [35]) was 0.293 % ID/g and the Drug uptake (Hippocampus [36]) was 0.265 % ID/g. It also gave a Drug uptake (Brain [37]) of 0.272 % ID/g, a Drug uptake (Cerebellum [38]) of 0.404 % ID/g and a Drug uptake (Striatum [39]) of 1.02 % ID/g. The Drug uptake (Rattus norvegicus [40]) was 0.577 % ID/g, the Drug uptake (Cortex [41]) was 0.637 % ID/g and the Drug uptake (Thalamus [42]) was 0.6 % ID/g. For the same molecule, the Drug uptake (Hippocampus [43]) was 0.562 % ID/g, the Drug uptake (Brain [44]) was 0.596 % ID/g and the Drug uptake [45] was “Active”. For the same molecule, the Drug uptake [46] was “Active”, the Ratio (Brain [47]) was 2.2 and the Ki [48] was 992 nM. For the same molecule, the Ki [49] was 0.78 nM, the Ki [50] was 11400 nM and the Ratio (Macaca fascicularis) was greater than 2.5.
